Screening results from PubChem.
NR2E3 ag-1: inhibitors of NR2E3-RetCOR corepressor binding, primary screen, NR2E3 agonist project, biochemical, TR-FRET, GST-NR2E3, biotin-RetCOR; AID 2300, 2010; 1536-well; inhibition of corepressor binding, % at 4.78 µM; hit rate 0.12% among 320,000;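 active means percent inhibition above the cutoff of mean plus 3 SD of all tested compounds, set per screening campaign, cut at about 20% in these data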;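 further: 0% = DMSO wells and 100% = biotin wells as full block of FRET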
Target sequence (Q9Y5X4 whole entry, looked up): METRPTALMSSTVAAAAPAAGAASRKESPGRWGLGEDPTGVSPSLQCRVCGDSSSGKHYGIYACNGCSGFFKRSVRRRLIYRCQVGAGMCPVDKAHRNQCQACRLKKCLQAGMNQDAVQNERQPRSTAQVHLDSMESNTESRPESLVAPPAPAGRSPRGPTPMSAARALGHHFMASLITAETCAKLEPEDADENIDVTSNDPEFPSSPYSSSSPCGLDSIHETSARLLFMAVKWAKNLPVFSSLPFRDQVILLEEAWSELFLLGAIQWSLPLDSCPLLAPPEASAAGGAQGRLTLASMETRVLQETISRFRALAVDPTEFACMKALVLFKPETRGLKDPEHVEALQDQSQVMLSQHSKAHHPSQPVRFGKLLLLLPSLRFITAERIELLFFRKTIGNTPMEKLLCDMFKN
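Test system – NR2E3–RetCOR corepressor complex · Quantity – NR2E3 fusion 1.35 nM · Buffer or medium – Tris pH 7.5 · Incubation – Compound–protein incubation for 5 h at 4 °C · Technique – TR-FRET, Eu(K)-anti-GST donor, streptavidin-D2 acceptor, ex 340, em 617/671 nm · Evaluation – percent inhibition of 671/617 nm emission ratio versus biotin and DMSO controls · Plate – 1536-well format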
FXN GAA850 act: FXN promoter activators, primary screen, cell-based, luciferase luminescence, HEK293 lucGAA850; HEK293 lucGAA850 FXN promoter luciferase reporter, 24 h; percent of 10 µM SAHA response; activation, % at 6 µM; hit rate 0.56% among 360,000; AID 540364, 2011;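 active means activation above the average of all compounds screened plus 3 SD, cutoff fixed separately per campaign, cut at about 7.5% in these data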;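 further: 0% = DMSO wells and 100% = 10 µM SAHA wells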
V-ATPase pHluor: regulators of yeast V-ATPase proton pumping, primary screen, pHLuorin cytosolic pH fluorescence; S. cerevisiae; response, % at 10 µM; hit rate 0.37% among 350,000; in the data active means response mostly above about 7.3%, no sharp cut-off; inactive means mostly below about 5.4%; further: actives read high
HIV Env fusion: inhibitors of HIV-1 Env-driven cell-cell fusion, primary screen, HeLa-JRFL effector, CEM21 target cells, luciferase; inhibition, % at 12.3 µM; AID 651610, 2012; hit rate 1.1% among 360,000;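 active means mean replicate inhibition score of at least 50 and every replicate individually at or above 50; inconclusive means only one of the two criteria met; inactive means mean below 50 and not all replicates reaching 50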;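 further: 0% = plate neutral controls and 100% = maraviroc near 300 nM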
GalR3 antag: GalR3 antagonists in HEK293 cells, primary screen, cell-based, fluorescence readout; inhibition, % at 3 µM; Galanin receptor type 3 (Homo sapiens), O60755; HEK293 GalR3-CNG cAMP membrane potential fluorescence; galR3 body fused to GalR1 C-terminus; hit rate 0.44% among 360,000;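 active means inhibition above the screen-wide average plus 3 SD, cut at about 13% in these data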;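 further: forskolin and galanin both at EC90 stimulate the cells; cAMP rise reported by CNG channel membrane potential dye signal; 0% = forskolin plus galanin with DMSO and 100% = forskolin alone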
Target sequence (O60755 1-299 limits assumed): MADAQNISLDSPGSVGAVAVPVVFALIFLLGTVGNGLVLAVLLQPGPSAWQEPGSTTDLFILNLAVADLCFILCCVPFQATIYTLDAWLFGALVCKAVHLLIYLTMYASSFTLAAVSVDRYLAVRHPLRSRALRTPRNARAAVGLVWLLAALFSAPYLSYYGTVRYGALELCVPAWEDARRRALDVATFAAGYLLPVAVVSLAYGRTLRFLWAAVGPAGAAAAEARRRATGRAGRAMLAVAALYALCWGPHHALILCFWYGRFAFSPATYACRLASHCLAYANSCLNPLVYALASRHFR
NR2E3 ag-2: NR2E3 agonists in two-hybrid cells, primary screen, cell-based, luminescence, CHO-S, Gal4-NCOR/VP16-NR2E3 | Photoreceptor-specific nuclear receptor (Homo sapiens), Q9Y5X4 | luciferase | inhibition of corepressor binding, % at 3.98 µM | hit rate 0.35% among 360,000;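 active means inhibition above the mean of all tested compounds plus 3 SD, cut at about 70% in these data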;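 further: 0% = DMSO with NR2E3 transfected cells and 100% = cells lacking NR2E3 construct; higher means lower luciferase signal from less NR2E3 corepressor binding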
An asterisk follows results filed as active; ? = inconclusive; · = no result given; [ ] = dose if it differs, or a comment. Sampled rows, rich in hits. Any-hit rate of the full collection: about 2.2%.

SMILES	NR2E3 ag-1	FXN GAA850 act	V-ATPase pHluor	HIV Env fusion	GalR3 antag	NR2E3 ag-2
C[C@H](CO)N1C[C@H](C)[C@H](CN(C)S(=O)(=O)c2ccc(Cl)cc2)Oc2ccc(NS(=O)(=O)c3ccccc3)cc2CC1=O	·	·	·	55.3*[16.7 µM]	·	·
O=S(=O)(Nc1cccc(Cl)c1)c1ccc(-n2cccn2)cc1	3.1	1.2	0.3	6.1	0.6	-1.2
CCOC(=O)N1CCN(C(=O)C2CCCN(Cc3nc(-c4ccc(Cl)cc4)oc3C)C2)CC1 (stereo not drawn)	0.1	-4.0	-2.2	32.9	82.0*	13.8
O=C(C[C@H]1C[C@@H]2c3cc(NC(=O)C4CCC4)ccc3O[C@@H]2[C@@H](CO)O1)NCC(F)(F)F	·	·	·	88.3*[16.7 µM]	·	·
COc1ccc([C@@H]2[C@@H]3C(=O)N(C(C)(C)C)C(=O)[C@@H]3[C@]3(Cc4ccccc4)C(=O)N(c4ccccc4)C(=O)N23)cc1	-0.9	1.4	-4.5	4.0	-8.4	0.8
O=C(C[C@@H]1C[C@@H]2c3cc(NC(=O)Cc4ccncc4)ccc3O[C@@H]2[C@@H](CO)O1)NCc1cccnc1	·	·	·	-5.5[16.7 µM]	·	·
CCCC(=O)Nc1sc(C)c(-c2ccc(C(C)CC)cc2)c1C#N (stereo not drawn)	0.8	-0.7	15.7*	·	·	-2.6
Cc1ccccc1NC(=O)c1nc(S(C)(=O)=O)ncc1Cl	3.4	18.1*	0.1	28.4	-7.7	1.6
COc1cccc(Nc2nc(CN)cs2)n1	·	2.0	·	57.1*	-0.9	-3.1
O=S1(=O)Nc2c(ccc3cccnc23)-c2ccccc21	-1.7	-20.1	5.2	·	·	102.1*
Cc1cc2c3c(c1C)C1(C(=O)N3C(C)(C)CC2C)C(C#N)=C(N)Oc2cc(O)ccc21 (stereo not drawn)	3.6	0.0	0.8	61.9*	2.6	-14.9
CC1CCN(C(=O)c2cccc(S(=O)(=O)N3CCN(c4ccccc4)CC3)c2)CC1	-1.1	0.9	0.9	19.9	-0.7	-14.2
COc1ccc([C@@H]2[C@@H]3C(=O)N(C(C)(C)C)C(=O)[C@@H]3[C@]3(Cc4ccc(Cl)cc4)C(=O)N(c4cccc(Br)c4)C(=O)N23)cc1	2.6	0.6	3.4	78.5*	0.2	11.4
CCC(=O)N(C)C[C@@H]1Oc2cc(-c3ccccc3F)ccc2S(=O)(=O)N([C@@H](C)CO)C[C@@H]1C	·	·	·	4.9[16.7 µM]	·	·
Cc1ccc(Nc2nc(N)nc(CN3CCN(Cc4ccc5c(c4)OCO5)CC3)n2)cc1Cl	-3.9	-2.4	-1.3	69.0*	-6.4	21.2
C[C@@H]1CCCCO[C@@H](CN(C)Cc2ccc(C(F)(F)F)cc2)[C@H](C)CN([C@@H](C)CO)C(=O)c2cc(NC(=O)c3ccccc3)ccc2O1	·	·	·	56.4*[16.7 µM]	·	·
Cc1noc(C)c1S(=O)(=O)N(C)C[C@@H]1Oc2ccc(NC(=O)Nc3ccc(C(F)(F)F)cc3)cc2CC(=O)N([C@H](C)CO)C[C@@H]1C	·	·	·	59.8*[16.7 µM]	·	·
C[C@H]1CN([C@@H](C)CO)S(=O)(=O)c2ccc(C#CC3CC3)cc2O[C@@H]1CN(C)Cc1ccccc1	·	·	·	-14.5[16.7 µM]	·	·
C[C@H](CO)N1C[C@H](C)[C@@H](CN(C)CC2CC2)OCCCC[C@H](C)Oc2ccc(NS(=O)(=O)c3ccccc3)cc2C1=O	·	·	·	-15.1[16.7 µM]	·	·
COc1ccccc1-c1cn(CC[C@@H]2CC[C@@H](NC(=O)C3CCC3)[C@H](CO)O2)nn1	·	·	·	-10.4[16.7 µM]	·	·
C[C@H](CO)N1C[C@H](C)[C@@H](CN(C)C(=O)Nc2ccc3c(c2)OCO3)Oc2ccc(NS(C)(=O)=O)cc2CC1=O	·	·	·	-26.5[16.7 µM]	·	·
C[C@H](NC(=O)[C@H]1[C@H](CO)[C@H]2Cn3c(ccc(-c4ccncc4)c3=O)[C@H]2N1C)c1ccccc1	·	·	·	-6.7[16.7 µM]	·	·
CCCCOC(=O)C[N+](C)(C)CCOC1CC2CCC1(C)C2(C)C (stereo not drawn)	4.4	6.4	1.2	103.0*	3.7	4.1
CCCCC[n+]1cccc2c3ccccc3ccc21	0.2	-2.5	-1.1	97.3*	-2.4	16.6
CCCNC(=O)C[C@@H]1C[C@@H]2c3cc(NC(=O)Cc4ccncc4)ccc3O[C@@H]2[C@H](CO)O1	·	·	·	91.1*[16.7 µM]	·	·
SMILES	NR2E3 ag-1	FXN GAA850 act	V-ATPase pHluor	HIV Env fusion	GalR3 antag	NR2E3 ag-2
C[C@H](CO)N1C[C@H](C)[C@H](CN(C)S(=O)(=O)c2ccccc2)Oc2ccc(NS(=O)(=O)c3ccc(Cl)cc3)cc2CC1=O	·	·	·	56.5*[16.7 µM]	·	·
Brc1ccc(Nc2nc3ccccc3n3nnnc23)cc1	1.7	·	·	·	·	·
Cn1c(SCCN2CCCCC2)nnc1-c1ccccc1Br	1.4	1.5	3.5	3.5	-4.2	-12.6
C[C@@H]1CN([C@@H](C)CO)C(=O)c2cccc(NC(=O)c3cnccn3)c2O[C@H]1CN(C)Cc1ccc(Cl)c(Cl)c1	·	·	·	62.6*[16.7 µM]	·	·
Cc1cc(C)c(C#N)c(SCc2ccccc2F)n1	1.1	2.5	14.1*	-8.2	-2.2	-38.7
COC(=O)[C@]12C[C@H](CC(=O)NCc3cccc(C(F)(F)F)c3)C(=O)N(Cc3ccc4c(c3)OCO4)C1=C[C@H](C(C)(C)C)O[C@@H]2C	·	·	·	59.3*	-4.6	·
COc1ccc(OC)c(NC(=O)C(C)OC(=O)c2cc3ccccc3[nH]2)c1 (stereo not drawn)	·	-1.7	0.3	58.2*	-3.3	15.7
CCCC(=O)Nc1ccc2c(c1)OC[C@H](C)N(Cc1ccncc1)C[C@H](C)[C@H](OC)CN(C)C2=O	·	·	·	63.5*[16.7 µM]	·	·
Cc1nc2ncnn2c(N2CCCC(C(=O)Nc3ccc4c(c3)CCC4)C2)c1C (stereo not drawn)	3.4	-2.1	-0.4	78.1*	-7.4	6.3
Cc1ccc(-c2nc(CSCC(=O)NCc3cccnc3)c(C)o2)cc1	1.6	-0.5	1.6	58.1*	-4.3	41.0
COc1ccccc1NC(=S)NCc1ccccc1Cl	1.9	-1.0	0.4	-164.4	-7.8	8.1
COc1ccc(NC(=O)Nc2ccc3c(c2)C(=O)N([C@H](C)CO)C[C@@H](C)[C@H](CN(C)C(=O)NC(C)C)O3)cc1	·	·	·	9.6[16.7 µM]	·	·
CCOC(=O)[C@]12CCC=C1N(Cc1ccccc1)C(=O)[C@H](CC(=O)NCC13CC4CC(CC(C4)C1)C3)C2	·	·	·	63.9*	-6.0	-23.3
C[C@H]1CN([C@@H](C)CO)C(=O)c2cc(-c3ccccc3)cnc2O[C@@H]1CN(C)Cc1ccc(C(=O)O)cc1	·	·	·	-26.7[16.7 µM]	·	·
O=S(=O)(Nc1cccnc1)c1ccc(C2CCCCC2)cc1	-1.2	-0.2	-0.5	·	-6.7	91.7*
